Compound activity (PubChem BioAssay)
Ecoli WT expand: growth inhibitors of wild-type E. coli, primary screen, strain BW25113, expanded library, OD600. OD600 absorbance. growth inhibition, % at 100 µM. 98,000 compounds, 0.15% hits. AID 710, 2007;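 active means growth inhibition above about 50% at one test dose, limit read from the data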;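 further: growth measured after 20 h incubation at 37 °C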
BAP1 block: inhibitors of BAP1 deubiquitinase, primary screen, biochemical, Ub-AMC fluorescence, kinetic; Ubiquitin carboxyl-terminal hydrolase BAP1 (Homo sapiens), Q92560; recombinant BAP1, Ub-AMC hydrolysis fluorescence kinetic; hits give low values; calls only at 20 µM; 72,000 compounds, 0.48% hits;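 active means activity remaining at or below 50% of control, provided the compound also passes the data quality filters; inactive means the rest, including low values that fail the filters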
Target sequence (Q92560 whole entry, looked up): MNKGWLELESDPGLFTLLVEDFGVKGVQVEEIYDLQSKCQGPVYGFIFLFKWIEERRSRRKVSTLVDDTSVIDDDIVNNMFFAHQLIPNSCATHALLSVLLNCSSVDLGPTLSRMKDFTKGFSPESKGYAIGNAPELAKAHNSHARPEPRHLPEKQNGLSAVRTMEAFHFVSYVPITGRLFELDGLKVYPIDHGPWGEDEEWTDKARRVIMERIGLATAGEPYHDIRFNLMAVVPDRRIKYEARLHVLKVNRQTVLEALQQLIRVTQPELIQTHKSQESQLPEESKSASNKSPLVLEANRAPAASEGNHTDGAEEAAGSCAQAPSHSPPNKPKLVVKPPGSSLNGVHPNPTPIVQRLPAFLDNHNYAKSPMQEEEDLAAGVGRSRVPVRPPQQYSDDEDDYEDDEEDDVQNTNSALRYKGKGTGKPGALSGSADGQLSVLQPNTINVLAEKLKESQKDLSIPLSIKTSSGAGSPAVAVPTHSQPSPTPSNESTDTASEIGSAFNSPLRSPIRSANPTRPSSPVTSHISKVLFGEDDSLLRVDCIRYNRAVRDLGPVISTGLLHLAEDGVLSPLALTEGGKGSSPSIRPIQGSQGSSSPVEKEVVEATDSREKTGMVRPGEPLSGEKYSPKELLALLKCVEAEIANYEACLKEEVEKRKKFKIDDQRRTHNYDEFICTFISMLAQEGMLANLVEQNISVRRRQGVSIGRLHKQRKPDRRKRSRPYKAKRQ
Ecoli tolC: growth inhibitors of E. coli tolC mutant, primary screen, strain BW25113 ΔtolC::kan, 384-well; OD615; growth inhibition, % at 10 µM (by protocol); 65,000 compounds, 2.2% hits; AID 573, 2007;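 active means growth inhibition at or above a cutoff equal to the mean over every tested compound plus 3 SD, cut at about 60% in these data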;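 further: growth measured after 20 h incubation at 37 °C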
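Doses: one dose of 10 µM final / Material: E. coli BW25113 ΔtolC::kan, tolC deletion mutant strain / Buffer or medium: LB with kanamycin 50 µg/mL / Evaluation: percent growth inhibition / Detection: optical density read at 615 nm / Incubation: 37 °C, 20 h exposure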
Hsp90 block: tumor Hsp90 inhibitors, primary screen, cell lysate, fluorescence polarization, NCI-N417 lysate; Heat shock protein HSP 90-alpha (Homo sapiens), P07900; inhibition, % at 30 µM; Cy3B-geldanamycin FP displacement; 64,000 compounds, 0.35% hits;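 active means inhibition above 50%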
M1 antagonist: antagonists of rat M1 muscarinic receptor | Muscarinic acetylcholine receptor M1 (Rattus norvegicus), P08482 | CHO-M1 cells, Fluo-4 calcium, ACh EC80 antagonist mode; hits give low values | B-score at 10 µM | 64,000 compounds, 3.4% hits | AID 628, 2007;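 active means calcium fluorescence response, raw or row-and-column corrected B-score, differing from the plate sample mean either way at a set confidence level, mostly lower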
M1 ag: M1 muscarinic receptor agonists, primary screen, CHO-M1 cells, Fluo-4 calcium, agonist mode; AID 626, 2007; Fluo-4 calcium fluorescence; hits give high values; 64,000 compounds, 3% hits; B-score at 10 µM;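 active means fluorescence rise, raw or as B-score row- and column-corrected plate score, outside the 99.7% band of its plate's samples, either direction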
M1 ag confirm: rat M1 muscarinic receptor agonists, confirmation, CHO-M1 cells, Fluo-4 calcium, duplicate retest; shares compounds with M1 ag; Fluo-4 calcium fluorescence, agonist mode; actives lie on both sides; fluorescence change (max-min) at 10 µM; 1,700 compounds, 19% hits;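 active means fluorescence change differs from the solvent-only DMSO control mean at a set confidence level in both duplicate runs; inconclusive means differs from solvent-only control mean in just one of two runs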;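 further: an EC20 dose of acetylcholine follows compound addition during the same imaging run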
M4 ag counter: agonist activity at rat M4 receptor, confirmation, counter-screen for M1 allosteric modulator project, cell-based, agonist mode; shares compounds with M1 ag; CHO M4/Gqi5 cells, Fluo-4 calcium fluorescence; actives lie on both sides; fluorescence change (max-min) at 10 µM; 1,700 compounds, 9% hits;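 active means fluorescence change differing from the plate's solvent-only control wells at 99.7% confidence in both duplicates, whether higher or lower; inconclusive means differs from solvent controls in only one of two duplicates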
Each line names hits and unclear results; the compound was inactive in the other large screens (follow-up assays come after a bar, where shown). In the library only some 5.1% were active in any assay of this set; here they are far more common.

CC(=O)N1CCN(c2ccc(NC(=O)c3ccc(C(C)(C)C)cc3)cc2)CC1	M1 ag 2.5 | M1 ag confirm inactive | M4 ag counter inactive
CCn1c(C)nc2cc(C(=O)NNS(=O)(=O)c3c(C)c(C)cc(C)c3C)ccc21	none (no result: BAP1 block, Ecoli tolC, Hsp90 block, M1 antagonist, M1 ag)
OC(c1cccc2ccccc12)c1nc2ccccc2n1Cc1ccccc1 (stereo not given)	none (no result: Ecoli WT expand, Ecoli tolC, Hsp90 block, M1 antagonist, M1 ag)
CCOC(=O)N1CCN(C(=O)C2CCCN(c3nc4ccc(OCC)cc4s3)C2)CC1 (stereo not given)	none
C=CCn1c(NC(=O)c2ccccc2Cl)c(C#N)c2nc3ccccc3nc21	Ecoli tolC 84, Hsp90 block 61, M1 ag 6.8 | M1 ag confirm inactive | M4 ag counter inactive
C/C(O)=c1/ccc2cccc3nc(C)nc1c23	Ecoli tolC 73, M1 ag 114 | M1 ag confirm 896 | M4 ag counter 814
O=C(COC(=O)CCc1c[nH]c(=O)[nH]1)Nc1cccc(Cl)c1	M1 ag 5.2 | M1 ag confirm inactive | M4 ag counter inactive
CCN(CC)S(=O)(=O)c1ccc(/C(O)=C2/C(=O)C(=O)N(CCOC)C2c2ccccc2)cc1 (stereo not given)	M1 ag 33 | M1 ag confirm inactive | M4 ag counter inactive
COC(=O)c1ccc(Oc2coc3cc(O)ccc3c2=O)cc1	none (no result: Ecoli WT expand, Ecoli tolC, Hsp90 block, M1 antagonist, M1 ag)
O=C(NC12CC3CC(CC(C3)C1)C2)NC12CC3CC(CC(C3)C1)C2	none (no result: Ecoli WT expand, Ecoli tolC, Hsp90 block, M1 antagonist, M1 ag)
COc1cccc(OC)c1OCCCCN1CCCC1	none
CCOc1ccc2noc3c2c1C(=O)c1ccccc1-3	M1 antagonist -9.6, M1 ag 397 | M1 ag confirm 3216 | M4 ag counter 2874
COc1ccc(C(=O)OC(C(=O)c2ccccc2)c2ccccc2)cc1 (stereo not given)	none (no result: BAP1 block, Ecoli tolC, Hsp90 block, M1 antagonist, M1 ag)
Cc1ccccc1C(=O)NC(C)C(c1cccs1)N1CCOCC1 (stereo not given)	none (no result: BAP1 block, Ecoli tolC, Hsp90 block, M1 antagonist, M1 ag)
Oc1ccc(-c2nc3ccccn3c2NCc2ccc3c(c2)OCO3)cc1	M1 ag 4 | M1 ag confirm inactive | M4 ag counter inactive
CCCCn1c(NC(C)=O)c(C#N)c2nc3ccccc3nc21	M1 ag 5.5 | M1 ag confirm inactive | M4 ag counter inactive
O=C(COC(=O)CN1C(=O)C2CC=CCC2C1=O)Nc1cc(C(F)(F)F)ccc1N1CCOCC1 (stereo not given)	M1 ag 3.6 | M1 ag confirm inconclusive | M4 ag counter inconclusive
O=C(Nc1cccc(-c2cn3cccnc3n2)c1)c1ccco1	none (not shown: BAP1 block)
CCn1cc(C(=O)NCc2ccccn2)c(=O)c2cc(S(=O)(=O)N3CCCCC3)ccc21	Hsp90 block 65, M1 ag 11 | M1 ag confirm 73 | M4 ag counter inactive
Cc1ccc(C2C(C#N)=C(N)SC(N)=C2C#N)c(C)c1	M1 ag 11 (not shown: BAP1 block) | M1 ag confirm inactive | M4 ag counter inactive
CC(=O)Nc1ccc(S(=O)(=O)N2CCN(C)CC2)cc1	none (no result: BAP1 block, Ecoli tolC, Hsp90 block, M1 antagonist, M1 ag)
Cc1ccc(C2C(C#N)=C(N)Oc3c2sc2ccccc32)o1 (stereo not given)	M1 ag 109 | M1 ag confirm 165 | M4 ag counter inactive
CC1CCCCN1C(=O)CSc1nc(N)cc(=O)[nH]1 (stereo not given)	none (no result: BAP1 block, Ecoli tolC, Hsp90 block, M1 antagonist, M1 ag)
COc1ccc(C2C(C(=O)N3CCN(c4ccccc4F)CC3)c3ccccc3C(=O)N2C)cc1 (stereo not given)	M1 ag 4.9 (no result: BAP1 block, Hsp90 block) | M1 ag confirm inconclusive | M4 ag counter inconclusive
COc1ccc(S(=O)(=O)NCCCCNS(=O)(=O)c2ccc(OC)cc2)cc1	M1 ag -4.2 | M1 ag confirm inactive | M4 ag counter inactive
Cc1nc2nc(-c3cccs3)cn2nc1C	M1 ag 100 | M1 ag confirm 1066 | M4 ag counter 1014
CCN1CCN(Cc2ccc(OC)c(OCc3ccccc3)c2)CC1	none
O=C(Cc1ccccc1)OCCN1C(=O)c2cccc3c(N4CCCCC4)ccc(c23)C1=O	none (no result: Ecoli WT expand, Ecoli tolC, Hsp90 block, M1 antagonist, M1 ag)
CN(C)CCCN(C(=O)c1cccs1)c1nc(-c2ccccc2)cs1	M1 antagonist -8.7, M1 ag 14 | M1 ag confirm inactive | M4 ag counter inactive
Cc1c(NC(=O)c2cccc(F)c2)c(=O)n(-c2ccccc2)n1C	M1 antagonist -6.5, M1 ag 8.9 | M1 ag confirm inactive | M4 ag counter inconclusive
COc1cccc(C(=O)N2CCN(C3CCC(c4ccccc4)CC3)CC2)c1OC (stereo not given)	M1 antagonist -3.1, M1 ag 18 | M1 ag confirm inconclusive | M4 ag counter inactive
CCn1c(COc2ccccc2C)nnc1SCC(=O)O	none
Cc1ccc2cc(C#N)c(N3CCCC3)nc2c1C	none
COc1ccccc1NC(=O)CSc1nnc(-c2ccncc2)o1	none
COc1ccccc1NC(=O)CSc1nnc(C)o1	M1 ag 2.4 (no result: BAP1 block, Hsp90 block) | M1 ag confirm inactive | M4 ag counter inactive
COC(=O)c1ccc(NC(=O)Nc2ccc(F)cc2)cc1	M1 antagonist -3.4, M1 ag 15 | M1 ag confirm inactive | M4 ag counter inactive
COC(=O)c1c(NC(=O)c2ccoc2C)sc2c1CCC2	M1 ag 2.2 | M1 ag confirm inactive | M4 ag counter inactive
Cc1nc2ccccc2c(=O)n1/N=C/c1ccccc1	none (no result: BAP1 block, Ecoli tolC, Hsp90 block, M1 antagonist, M1 ag)
CCOC(=O)c1c(C)[nH]c(C(=O)CN2C(=O)NC(CC)(c3ccccc3)C2=O)c1C (stereo not given)	M1 ag 4.7 | M1 ag confirm inactive | M4 ag counter inactive
CN(C)S(=O)(=O)c1cccc(C(=O)OCC(=O)Nc2sccc2C(N)=O)c1	M1 antagonist -3.3, M1 ag 8.8 | M1 ag confirm inconclusive | M4 ag counter -69
Oc1ccc(O)cc1	none (no result: Ecoli WT expand, Ecoli tolC, M1 antagonist, M1 ag)
Cc1ccccc1N1C(=O)c2ccc(C(=O)Nc3cccc([N+](=O)[O-])c3)cc2C1=O	none (no result: Ecoli WT expand, Ecoli tolC, Hsp90 block, M1 antagonist, M1 ag)
O=c1[nH]c(Nc2ccccc2)cc2ccccc12	M1 ag 5.5 | M1 ag confirm inconclusive | M4 ag counter inactive
COc1ccc2ccccc2c1/C=N/O	M1 ag 5.6 (not shown: BAP1 block) | M1 ag confirm inconclusive | M4 ag counter -71
Cc1c(NC(=O)c2ccc(COc3ccc4ccccc4c3)o2)c(=O)n(-c2ccccc2)n1C	M1 ag -2.8 (no result: Ecoli WT expand) | M1 ag confirm inactive | M4 ag counter inactive
N#CC(Cl)Cc1ccc([N+](=O)[O-])cc1 (stereo not given)	none (no result: Ecoli WT expand, Ecoli tolC, Hsp90 block, M1 antagonist, M1 ag)
CCCc1nc2ccccc2n1Cc1ccccc1	none (no result: Ecoli WT expand, Ecoli tolC, Hsp90 block, M1 antagonist, M1 ag)
